PGC1a acetyl up: compounds raising PGC1a acetylation signal, primary screen, PGC1a modulator project, cell-based, U2OS, AlphaScreen, signal-increasing mode; overnight; activation, % at 15.6 µM; 0.21% of 350,000 active;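 active = every replicate reaching activation of at least 50%, whatever the mean replicate activation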;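 note: hits raise the AlphaScreen acetylation signal above neutral controls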
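System – flag-PGC1a/GCN5 U2OS cells · Quantity – 7000 U2OS cells per well · Signal – AlphaScreen proximity luminescence, anti-acetyl-lysine antibody · Schedule – overnight compound treatment, 37 °C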
* hit, by the source's call. The sample as a whole holds a higher share of hits than the screen did.

SMILES	PGC1a acetyl up
COc1ccc(N(C)S(=O)(=O)c2cccc(C(=O)Nc3ccc(-n4cnnn4)cc3)c2)cc1	67.0*
Cc1ccc(NC(=O)CN(C)S(=O)(=O)c2cccs2)c(Br)c1	58.9*
COc1ccccc1CN1CCCC(C(=O)N(C)Cc2ccccc2)C1 (stereo unspecified)	-45.0
COc1ccc(N=C2S/C(=C\c3ccc(N4CCOCC4)o3)C(=O)N2CCc2c[nH]c3ccccc23)cc1	-62.1
Cc1ccccc1OCC(O)CNC1CCC(NCC(O)COc2ccccc2C)CC1 (stereo unspecified)	88.3*
COc1cc(/C=C2\COC/C(=C\c3ccc(O)c(OC)c3)C2=O)ccc1O	89.6*
C[C@H]1CN([C@@H](C)CO)C(=O)c2cccc(NC(=O)Nc3ccc(C(F)(F)F)cc3)c2O[C@H]1CN(C)C(=O)Nc1cccc2ccccc12	-47.1
Cc1cccc(-c2nsc(SCC(=O)N3CCCC3)n2)c1	-95.5
COc1cccc(N(C(=O)CCl)C(C(=O)NCCc2ccccc2)c2cccs2)c1 (stereo unspecified)	-29.3
CCCOc1ccc2c(c1)C(=NN=C(N)N)c1cc(OCCC)ccc1-2	75.4*
Cc1ccc(NC(=S)/N=C(\N)Nc2nc(C)c3cc(C)c(C)cc3n2)cc1C	66.2*
COc1cc(Cn2c(N)c(C#N)c3nc4ccccc4nc32)cc(OC)c1	51.6*
COc1ccc(CCNC(=O)C(=O)NCC2CCCO2)cc1OC (stereo unspecified)	-44.0
Cc1ccc(S(=O)(=O)N2C[C@@H]3N[C@H](C2)[C@@H]3c2ccc(-c3cccc(C)c3)cc2)cc1	65.9*
COc1ccc([N+](=O)[O-])cc1NCc1ccccc1	83.6*
On1onc2c3cc(-c4ccccc4)nc3ccc21	620.5*
CCNc1nc(Oc2ccc(C#N)cc2)cc(C(F)(F)F)n1	-41.5
O=C1CSC(=Nc2ccc(Cl)cc2)N1Cc1ccco1	-46.8
Cc1sc2ncnc(N3CCC(C(=O)NNC(=O)COc4ccc(Cl)cc4)CC3)c2c1C	-45.9
C(=N\Nc1nc2ccccc2[nH]1)/c1ccc2ncccc2c1	-48.9
NC(=O)c1ccccc1NC(=O)/C=C/C(=O)O	62.3*
CN(C)c1nc(SCCOC(=O)COc2ccc(Cl)cc2Cl)nc(N(C)C)n1	-51.6
O=C1NC(=S)S/C1=C\C=C\c1ccc([N+](=O)[O-])o1	72.6*
CC(C)(C)NC(=O)c1ccc(Sc2ccccc2)c([N+](=O)[O-])c1	-80.8
Cc1cccc(CS(=O)(=O)c2nnc([C@H](Cc3ccccc3)NC(=O)OC(C)(C)C)o2)c1	-59.8
SMILES	PGC1a acetyl up
CCCCN(c1ccccc1)c1ncnc(N)c1[N+](=O)[O-]	-52.0
CO[C@H]1CN(C)C(=O)c2ccc(NS(=O)(=O)c3ccccc3)cc2OC[C@@H](C)N(C(=O)NC(C)C)C[C@@H]1C	-51.7
Cc1c(Cl)cccc1Nc1ncccc1C(=O)O	-56.4
COc1ccc(S(=O)(=O)N(C)C[C@@H]2Oc3ccc(NC(=O)CCN4CCOCC4)cc3C(=O)N([C@H](C)CO)C[C@H]2C)cc1	-50.1
Cc1noc(C)c1S(=O)(=O)N1CCCC(C(=O)NCC2CCCO2)C1 (stereo unspecified)	-50.1
COc1ccc(NC(=O)Cn2ncc(Cl)c(Cl)c2=O)cc1S(=O)(=O)N1CCOCC1	105.3*
Cc1ccc(Cl)cc1N1CCN(C(=O)CSc2nnc3n2C(C)(C)Cc2ccccc2-3)CC1	51.8*
Cc1ccc(CNC(=O)C2CC(c3ccc([N+](=O)[O-])cc3)=NO2)cc1 (stereo unspecified)	78.5*
Cc1cc(OCC(=O)O/N=C(\N)c2ccccc2)cc(C)c1Cl	-59.0
O=C(CNc1cccc2ccccc12)N/N=C/C(Br)=C/c1ccccc1	213.4*
COc1ccccc1C(=O)/C=C/c1ccc(N2CCCCC2)c([N+](=O)[O-])c1	187.3*
CCOC(=O)C1=CC[C@@H](c2ccc([N+](=O)[O-])cc2)N(S(=O)(=O)c2ccc(C)cc2)[C@H]1c1ccccc1	56.6*
Cc1cc(C)c(NC(=O)c2ccc(S(=O)(=O)N(C)C)cc2)c(C)n1	-50.4
CC(c1ccccc1)C1CC(=O)N(c2ccc([N+](=O)[O-])cc2)C1=O (stereo unspecified)	-40.9
Cc1cccc(CC2CC(=O)N(C3CCCCC3)C2=O)c1 (stereo unspecified)	-45.7
C[C@@H]1CN([C@H](C)CO)C(=O)c2cc(C#Cc3cccc(F)c3)cnc2O[C@H]1CN(C)CC1CCCC1	58.1*
CC(/C=N/NC(=O)c1cc(-c2ccc(Cl)cc2)nc2ccccc12)=C\c1ccco1	-52.7
N#C[C@H]1[C@H](c2ccc(C#CC3CCCC3)cc2)[C@H](CO)N1C(=O)Cc1ccccn1	-58.9
Cc1cccc(N(CC(=O)NC(C)(C)C)C(=O)CNC(=O)c2cccs2)c1	-47.4
C[C@H](NS(=O)(=O)c1ccc2c(c1)OCCCO2)C(=O)N1CCN(Cc2ccccc2)CC1	-47.3
O=C(O)c1ccccc1C(=O)N1CCN(C(=O)c2ccccc2Cl)CC1	-49.5
O=C(Cn1cc(C(=O)c2cccs2)c2ccccc21)NCC1CCCO1 (stereo unspecified)	85.7*
N#CCc1ccc(NC(=O)/C=C/c2ccc([N+](=O)[O-])o2)cc1	299.4*
CC1CCCC=CC2CC(OC(=O)CN(C)C)CC2C(O)C=CC(=O)O1 (stereo unspecified)	-67.1
Cc1ccc(S(=O)(=O)C(NC(=O)c2ccccc2)=C(Cl)Cl)cc1	59.7*

Bioassay records from PubChem BioAssay.
